Calls of active or inactive are those of the source. No cut-off for these calls is given here.
Legend:
[1] = test system: Liver; assay: Metabolic stability in mouse liver microsomes assessed as compound remaining at 10 uM after 1 hr by LC-MS/MS analysis; format: ADME, microsome
How it was run: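 Compound stability was measured in human or mouse liver microsomes as percent remaining after 1 h. Data came from two independent experiments, each run in triplicate.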

[2] = Half life in human liver microsomes at 10 uM by LC-MS/MS analysis; format: ADME, microsome
[3] = Cytotoxicity in human HepG2 cells after 48 hrs by Cell-titer Glo reagent based assay; details: read-out: LD50
How it was run: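 Cells (HEK293, HepG2 or BEAS2B) exposed to compounds at a range of concentrations for 48 h; viability read by Cell-Titer Glo luminescence. Normalized to DMSO (negative) and 3-dibutylamino-1-(4-hexyl-phenyl)-propan-1-one at 150 μM final in DMSO (positive).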

[4] = test system: Mus musculus; assay: Neurotoxicity in Swiss Webster mouse assessed as induction of senorimotor impairment at 40 mg/kg, ip administered 10 mins prior to testing and measured for 3 mins at 10 to 60 mins after drug administration by rotarod method; format: toxicity, organism-based; details: in vivo
How it was run: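 Swiss Webster mice, pre-trained at 15 rpm until they held on for 3 min at three consecutive sessions, were given a single i.p. dose of 40 mg/kg in 10% DMSO/40% propylene glycol/50% PBS. Rotarod at 15 rpm for 3 min at 10, 30 and 60 min after dosing. Falls before 3 min scored as fail, with time of fall recorded. N = 10, mean ± SEM. Vehicle and diazepam 5 mg/kg i.p. controls. Mice rested 2–3 days between doses.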

[5] = test system: Mus musculus; assay: Antiasthamatic effect in BALB/c mouse model of ovalbumin-induced asthma assessed as inhibition of airway hyperresponsiveness at 40 mg/kg, ip administered 40 mins as single dose prior to measurement; format: functional, organism-based
[6] = Cmax in mouse blood at 5 mg/kg, ip by LC/MS/MS analysis; format: ADME, organism-based; design: dose 5 mg/kg, route intraperitoneal
[7] = test system: Blood; assay: Half life in mouse blood at 5 mg/kg, ip by LC/MS/MS analysis; format: ADME, organism-based; details: in vivo
[8] = AUC (0 to t) in mouse blood at 5 mg/kg, ip by LC/MS/MS analysis; format: ADME, organism-based
[9] = test system: Brain; assay: Cmax in mouse brain at 5 mg/kg, ip by LC/MS/MS analysis; format: ADME, organism-based; design: dose 5 mg/kg, route intraperitoneal; details: in vivo
[10] = test system: Brain; assay: AUC (0 to t) in mouse brain at 5 mg/kg, ip by LC/MS/MS analysis; format: ADME, organism-based; details: in vivo
[11] = Cmax in mouse lung at 5 mg/kg, ip by LC/MS/MS analysis; format: ADME, organism-based; design: dose 5 mg/kg, route intraperitoneal
[12] = test system: Lung; assay: AUC (0 to t) in mouse lung at 5 mg/kg, ip by LC/MS/MS analysis; format: ADME, organism-based; details: in vivo
[13] = Elimination rate constant in mouse blood at 5 mg/kg, ip by LC/MS/MS analysis; format: ADME, organism-based
[14] = Elimination rate constant in mouse brain at 5 mg/kg, ip by LC/MS/MS analysis; format: ADME, organism-based
[15] = Elimination rate constant in mouse lung at 5 mg/kg, ip by LC/MS/MS analysis; format: ADME, organism-based
[16] = test system: Blood; assay: Tmax in mouse blood assessed as (S)-7-Methoxy-N-methyl-9-oxo-11,12,13,13a-tetrahydro-9H-benzo[e]imidazo[5,1-c]pyrrolo[1,2-a][1,4]diazepine-1-carboxamide at 5 mg/kg, ip by LC/MS/MS analysis; format: ADME, organism-based; details: in vivo
[17] = test system: Blood; assay: Cmax in mouse blood assessed as (S)-7-Methoxy-N-methyl-9-oxo-11,12,13,13a-tetrahydro-9H-benzo[e]imidazo[5,1-c]pyrrolo[1,2-a][1,4]diazepine-1-carboxamide at 5 mg/kg, ip by LC/MS/MS analysis; format: ADME, organism-based; design: dose 5 mg/kg, route intraperitoneal; details: in vivo
[18] = test system: Blood; assay: Elimination rate constant in mouse blood assessed as (S)-7-Methoxy-N-methyl-9-oxo-11,12,13,13a-tetrahydro-9H-benzo[e]imidazo[5,1-c]pyrrolo[1,2-a][1,4]diazepine-1-carboxamide at 5 mg/kg, ip by LC/MS/MS analysis; format: ADME, organism-based; details: in vivo
[19] = test system: Blood; assay: Half life in mouse blood assessed as (S)-7-Methoxy-N-methyl-9-oxo-11,12,13,13a-tetrahydro-9H-benzo[e]imidazo[5,1-c]pyrrolo[1,2-a][1,4]diazepine-1-carboxamide at 5 mg/kg, ip by LC/MS/MS analysis; format: ADME, organism-based; details: in vivo
[20] = test system: Blood; assay: AUC (0 to t) in mouse blood assessed as (S)-7-Methoxy-N-methyl-9-oxo-11,12,13,13a-tetrahydro-9H-benzo[e]imidazo[5,1-c]pyrrolo[1,2-a][1,4]diazepine-1-carboxamide at 5 mg/kg, ip by LC/MS/MS analysis; format: ADME, organism-based; details: in vivo

## COc1ccc2c(c1)C(=O)N1CCC[C@H]1c1c(C(=O)N(C)C)ncn1-2
[1]
  Stability: 82.5%
[2]
  half-life at 10 µM: 705 min
[3]
  CC50 at 48 h: > 400 µM
[4]
  Activity: Non-Toxic
[5]
  Activity: inactive
[6]
  Cmax: 691 ng/mL
[7]
  t1/2: 8.8 min
[8]
  AUC(0-t): 103 ng·h/mL
[9]
  Cmax: 123 ng/g
[10]
  AUCt: 2701 ng·min/g
[11]
  Cmax: 30 ng/g
[12]
  AUCt: 764 ng·min/g
[13]
  k el: 0.0013 s⁻¹
[14]
  k el: 0.00112 s⁻¹
[15]
  k el: 0.000983 s⁻¹
[16]
  Tmax: 40 min
[17]
  Cmax: 1176 ng/g
[18]
  Kel: 0.028 min⁻¹
[19]
  t1/2: 24.3 min
[20]
  AUCt: 64675 ng·min/mL

Reference: ChEMBL document CHEMBL3992505, “Optimization of substituted imidazobenzodiazepines as novel asthma treatments” (Eur J Med Chem, 2017)
